# The list is not random: actives were taken first. Their share in the collection is about 0.98%.
# PGC1a acetyl inh: modulators of PGC1a acetylation | U2OS PGC1a acetylation, AlphaScreen anti-acetyl-lysine; with virally co-expressed GCN5 acetyltransferase | AID 651687 | 0.17% of 350,000 active | inhibition, % at 15.6 µM;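 active = every replicate shows inhibition of at least 40%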;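 note: 0% = neutral control wells and 100% = positive control wells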
# ERAP1 inh: ERAP1 (human) enzyme inhibition. 0.15% of 340,000 active. Q9NZ08. AID 652197. inhibition, % at 10.7 µM. recombinant ERAP1, Leu-AMC fluorescence, 60 min;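 active = mean replicate inhibition of at least 30%, or all replicates individually reaching that 30% level; inactive = mean below 30% and not every replicate reaching it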;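 note: 0% = neutral control wells and 100% = L-leucinethiol positive control wells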
# S100A4 MyoIIA: inhibitors of human S100A4 binding to myosin IIA peptide | P26447 | S100A4/TAMRA-MyoIIA peptide fluorescence polarization | inhibition, % at 10.7 µM | 0.14% of 360,000 active | AID 652163;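 active = mean inhibition of at least 70% across replicates, with every replicate also reaching that level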
# Target sequence (P26447 whole entry, looked up): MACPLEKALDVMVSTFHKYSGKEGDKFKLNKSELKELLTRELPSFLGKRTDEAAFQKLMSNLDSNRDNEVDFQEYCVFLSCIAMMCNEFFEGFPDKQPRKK
#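 System – human S100A4 monomer protein, biochemical binding assay · Buffer or medium – Calcium-containing HEPES buffer, pH 7.2 · Timing – 5 min between mix addition and reading · Also added – TAMRA-labelled myosin IIA heavy-chain peptide probe, 5 nM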
# C2C12 statin: suppressors of simvastatin-induced myotoxicity in C2C12 myotubes. ATP luminescence, 48 h; scaled: DMSO 0, geranylgeraniol control 100. rescue of ATP level, % at 7.49 µM. 0.78% of 330,000 active. AID 602340;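 active = mean ATP rescue above about 67%, or every replicate alone reaching that limit, limit read from the data, passing the limit was not always enough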;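 note: myotubes were challenged with 10 µM simvastatin during compound exposure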
# Rtt109 HAT inh: blocks Candida albicans Rtt109/Vps75 acetyltransferase activity; 0.16% of 330,000 active; Q5AAJ8; inhibition, % at 34.9 µM; purified Rtt109/Vps75, ThioGlo CoA-SH fluorescence, 4 h;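 active = inhibition of at least 50% in every replicate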
# Target sequence (Q5AAJ8 whole entry, looked up): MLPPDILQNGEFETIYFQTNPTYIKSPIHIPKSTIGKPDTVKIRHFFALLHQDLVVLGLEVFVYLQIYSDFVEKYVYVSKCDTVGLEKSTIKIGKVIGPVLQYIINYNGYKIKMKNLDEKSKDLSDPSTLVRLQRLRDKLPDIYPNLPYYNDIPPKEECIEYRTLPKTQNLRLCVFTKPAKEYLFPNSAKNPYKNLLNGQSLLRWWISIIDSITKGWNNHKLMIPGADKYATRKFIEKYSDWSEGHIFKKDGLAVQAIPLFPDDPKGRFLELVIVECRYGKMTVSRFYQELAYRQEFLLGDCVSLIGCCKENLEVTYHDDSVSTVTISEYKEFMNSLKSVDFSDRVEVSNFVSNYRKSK
# Numbers without * were called inactive; x = no result shown; ! = not active in a repeat.
SMILES,PGC1a acetyl inh,ERAP1 inh,S100A4 MyoIIA,C2C12 statin,Rtt109 HAT inh
CCNC(=O)[C@H]1[C@H](CO)[C@H]2Cn3c(ccc(C4=CCCCC4)c3=O)[C@@H]1N2CCC(F)(F)F,x,-1,4,x,x
CNC[C@@H]1Oc2c(NC(=O)c3cc(C)nn3C)cccc2C(=O)N([C@H](C)CO)C[C@@H]1C,3,1,1,1,x
O=C1COc2ccc(C(=O)COC(=O)COc3ccccc3[N+](=O)[O-])cc2N1,32,-1,-1,4,-10
CCC(=O)N[C@H]1CC[C@@H](CC(=O)NCC2CCCCC2)O[C@@H]1CO,3,1,6,10,x
Cc1ccc(N2N=C(C(=O)O)CCC2=O)cc1Cl,3,0,1,124*,8
O=C(NCc1ccc(F)cc1)C1CC(=O)N(CCc2ccccc2)C1 (stereo not drawn),4,x,x,2,-2
CCn1cc([N+](=O)[O-])c(C(=O)N2N=C(c3cccc4ccccc34)CC2c2ccccc2O)n1 (stereo not drawn),1,x,x,80*,2
O=C(NCc1ccc2c(c1)OCO2)[C@@H]1[C@@H](CO)[C@@H]2Cn3c(cccc3=O)[C@H]1N2Cc1ccccc1,x,0,-29,16,x
C[C@H](CO)N1C[C@H](C)[C@@H](CN(C)CC2CCCCC2)Oc2ccc(NS(=O)(=O)c3ccc(Cl)cc3)cc2CC1=O,-10,-2,10,123*,x
Cc1ccccc1CC1(CO)CCCN(C(=O)CCC(F)(F)F)C1 (stereo not drawn),x,0,3,11,5
O=C(CN1CCC(c2nc3ccccc3s2)CC1)NCc1ccccc1,3,x,x,113*,5
CCC(C)NS(=O)(=O)c1ccc(NC(C)=O)cc1 (stereo not drawn),16,0,-2,-5,-9
COc1ccc(NC(=O)Nc2cccc3c2O[C@@H](CN(C)C(=O)Nc2ccc(OC)cc2)[C@H](C)CN([C@@H](C)CO)C3=O)cc1,12,-3,-8,18,x
C[C@H]1CCCCO[C@@H](CN(C)C(=O)NC2CCCCC2)[C@@H](C)CN([C@@H](C)CO)C(=O)c2cc(NS(=O)(=O)c3cn(C)cn3)ccc2O1,x,5,15,17,x
CC(C)c1ccc(OC(=O)c2ccc3c(=O)n4c(nc3c2)CCC4)cc1,x,78*,29,-12,3
O=C(NCc1ccccc1)C1CCC(CNS(=O)(=O)c2cccs2)CC1 (stereo not drawn),2,0,-1,97*,13
CSc1nsc(/C=C/Nc2ccc(Cl)cc2)c1C#N,4,x,x,125*,-7
c1cc2cc(-c3c(-c4ccc5c(c4)OCO5)noc3-c3ccsc3)ccc2[nH]1,-6,-3,-3,126*,-1
O=C1Cc2ccccc2Sc2c(OCCN3CCCCC3)cccc21,x,x,x,x,55*
COc1cc(C(=O)Oc2cccc(C)c2)cc(OC)c1OC,0,x,x,117*,-4
CC(C)C[C@H]1CN(CCCC[C@@H]2CNC(=O)C(=O)N2Cc2ccccc2)C(=O)C(=O)N1Cc1ccccc1,x,-1,90*,x,x
CCCN1[C@@H]2c3ccc(-c4cccnc4)c(=O)n3C[C@H]1[C@H](CO)[C@H]2C(=O)NCCc1cn(C)cn1,x,55*,7,-7,x
CCCNC(=O)N1CC2(C1)[C@@H](c1ccccc1)[C@@H](CO)N2CC1CCOCC1,-1,6,8,x,x
CC(=O)N(CCC(Cc1ccccc1)c1ccco1)Cc1ccco1 (stereo not drawn),-10,0,-1,8,53*
COc1ccc(CN2C[C@H](O)COC[C@@H]3O[C@H](CC(=O)N(C)C)CC[C@H]32)cc1,4,-1,-1,11,x
SMILES,PGC1a acetyl inh,ERAP1 inh,S100A4 MyoIIA,C2C12 statin,Rtt109 HAT inh
CNC(=O)Cn1ncc2c(C)n(Cc3ccc(C)cc3)c(C)c2c1=O,0,x,x,120*,2
C[N+]1(CC(O)c2ccccc2)CCCCCC1 (stereo not drawn),x,43*,4,0,-6
C=C(C)C1CC=C(C)/C(=N/NC(=O)c2ccc(NC(=O)CC)cc2)C1 (stereo not drawn),7,3,-2,119*,6
C[C@H]1CN([C@@H](C)CO)C(=O)Cc2cc(NS(=O)(=O)c3cn(C)cn3)ccc2O[C@H]1CN(C)C(=O)Nc1ccc(C(F)(F)F)cc1,12,0,-2,19,x
C[C@@H]1CN([C@@H](C)CO)C(=O)c2cc(NC(=O)CCCN(C)C)ccc2O[C@@H]1CN(C)Cc1ccc2c(c1)OCO2,1,0,19,x,x
CCCNC(=O)N1C[C@H](O)COC[C@@H]2O[C@@H](CC(=O)NCCCN3CCOCC3)CC[C@H]21,14,-6,107*!,-28,x
c1ccc(N2CCN(c3ccccc3)C2c2cccnc2)cc1,-5,x,x,x,-7
C[C@H]1CCCCO[C@H](CN(C)S(=O)(=O)c2ccccc2)[C@@H](C)CN([C@@H](C)CO)C(=O)c2cc(NC(=O)Nc3ccc(F)cc3)ccc2O1,-4,0,-6,x,x
COc1ccc(NC(=O)Nc2ccc3c(c2)CC(=O)N([C@@H](C)CO)C[C@@H](C)[C@@H](CN(C)C(=O)Nc2cccc4ccccc24)O3)cc1,3,x,x,-12,x
CCOC(=O)C(C)n1cnc2c(nnn2-c2ccc(OC)cc2)c1=O (stereo not drawn),-4,x,x,x,-3
C[C@H](CO)N1C[C@H](C)[C@@H](CN(C)Cc2ccc(Cl)c(Cl)c2)Oc2ccc(NC(=O)Cc3ccccc3)cc2CC1=O,-18,-1,8,86*,x
CCCC(=O)Nc1ccc2c(c1)OC[C@@H](C)N(C(=O)c1cccnc1)C[C@@H](C)[C@H](OC)CN(C)C2=O,-4,2,-11,1,x
CCn1c(CCCCc2n[nH]c(=S)n2CC)n[nH]c1=S,10,6,-3,x,12
COc1cccc(S(=O)(=O)N[C@@H]2CC[C@H](CC(=O)NCc3ccc(F)cc3)O[C@@H]2CO)c1,12,-2,-3,4,x
O=C1NCC(O)=C1C=NCCCO,x,x,x,x,-11
CCOC(=O)c1ccc(NC(=O)CSc2n[nH]c(-c3ccncc3)n2)cc1,-8,x,x,13,4
O=C(c1cnccn1)N1CC(=O)N2[C@H](CO)[C@H](c3ccc(C#CCC4CCCC4)cc3)[C@@H]2C1,-21,3,9,x,x
O=C(NCC(=O)N(Cc1ccccc1)C(C(=O)NC1CCCC1)c1cccnc1)c1ccco1 (stereo not drawn),6,x,x,10,-8
CN(C)C(=O)C[C@H]1CC[C@H]2[C@H](COc3ccc(NC(=O)C4CCC4)cc3C(=O)N2C)O1,1,0,-5,x,x
COc1ccc2c3c(cccc13)C(=O)CC2,x,3,166*,x,-2
N#C/C(C(=O)NCc1ccco1)=C1/SC(Cc2ccc(F)cc2)C(=O)N1c1ccccc1 (stereo not drawn),-1,x,x,87*,-1
